Reference: ChEMBL document CHEMBL2413052, “Synthesis and initial in vitro biological evaluation of two new zinc-chelating compounds: comparison with TPEN and PAC-1” (Bioorg Med Chem, 2013)
Blank lines part the entries; values can stand above or below the compound they belong to. Calls of active or inactive are those of the source. The calls are words filed in the database; no cut-off is given here.

Assays:
[1] = tested on: PC-12; experiment: Induction of apoptosis in rat PC12 cells at 100 uM after 24 hrs by trypan blue exclusion assay in presence of caspase-3 inhibitor C3-I; format: functional, cell-based
In short: (§1)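 PC12 cells exposed 24 h to chelator (25, 100 or 200 µM), alone or together with ZnSO4, caspase-3 inhibitor, or DHR as ROS scavenger. Each additive was also tested alone. Stained with trypan blue. Dead cells expressed as % of total cells. Mean of 4 experiments ± S.D. One-way ANOVA with Holm-Sidak, compared against DMSO.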

[2] = tested on: PC-12; experiment: Induction of apoptosis in rat PC12 cells at 100 uM after 24 hrs by trypan blue exclusion assay in presence of ZnSO4; format: functional, cell-based; in short: as §1
[3] = tested on: PC-12; experiment: Induction of apoptosis in rat PC12 cells at 100 uM after 24 hrs by trypan blue exclusion assay in presence of DHR; format: functional, cell-based; in short: as §1
[4] = tested on: PC-12; experiment: Induction of apoptosis in rat PC12 cells assessed as ROS induction by DHE oxidation-based fluorometric assay; format: functional, cell-based
[5] = tested on: PC-12; experiment: Induction of apoptosis in rat PC12 cells assessed as ROS induction at 100 uM measured after 1 to 4 hrs by DHR oxidation-based fluorometric assay; format: functional, cell-based
In short: (§2)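 PC12 cells in 96-well plates were loaded with DHR (0.1 µM) for 30 min at 37 °C, washed, then treated 1 h or 4 h. Medium was replaced with PBS and fluorescence read for 30 min (ex 485/em 535 nm). The slope gave ROS production, relative to the untreated-control slope at 4 h. Untreated and DMSO controls. Mean of 3 experiments ± S.D.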

[6] = tested on: PC-12; experiment: Induction of apoptosis in rat PC12 cells assessed as procaspase-3 activation at 100 uM after 24 hrs by fluorometric assay; format: functional, cell-based
In short: (§3)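 PC12 cells in 96-well plates were treated 4 h. Lysed in modified RIPA buffer (50 mM Tris-HCl pH 7.4, 1% Igepal, 0.25% deoxycholate, 150 mM NaCl, 1 mM EGTA) containing 20 µM (DEVD)2-rhodamine 110. Lysate incubated 24 h at 37 °C, fluorescence read at ex 485/em 535 nm. Wells with 1 µM Ac-DEVD-cmk served as negative control. DMSO control; staurosporine 0.5 and 1 µM as positive controls. Mean of 5 experiments ± S.D.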

[7] = tested on: PC-12; experiment: Induction of apoptosis in rat PC12 cells after 24 hrs by trypan blue exclusion assay; format: functional, cell-based; conditions: for EC50: PC-12, 24 h
In short: (§4)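 PC12 cells (rat pheochromocytoma) grown in DMEM with 5% horse serum, 10% FBS, penicillin/streptomycin and sodium pyruvate at 37 °C, 5% CO2. Treated 24 h at 10, 25, 50, 75, 100 and 200 µM in DMSO (0.1% final). Trypan blue in 0.9% NaCl added 1:4 for 30 min at 37 °C. Blue cells counted as dead, as % of total cells. Mean of 4 experiments ± S.D.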

[8] = Lipophilicity, log P of the compound; format: physicochemical; conditions: octanol/water
[9] = Metal chelating activity of the compound assessed as zinc affinity by UV spectroscopy; format: functional
In short: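 Compound diluted from a 10 mM DMSO stock to 50 µM final in 50 mM Hepes, 100 mM NaNO3, pH 7.4. ZnSO4 added at 0–1 equiv and equilibrated 60 min. Absorbance spectra recorded from 260 to 500 nm; change followed at 360 and 400 nm.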

[10] = tested on: PC-12; experiment: Induction of apoptosis in rat PC12 cells at 200 uM after 24 hrs by trypan blue exclusion assay in presence of caspase-3 inhibitor C3-I; format: functional, cell-based; in short: as §1
[11] = tested on: PC-12; experiment: Induction of apoptosis in rat PC12 cells at 200 uM after 24 hrs by trypan blue exclusion assay in presence of DHR; format: functional, cell-based; in short: as §1
[12] = tested on: PC-12; experiment: Induction of apoptosis in rat PC12 cells at 200 uM after 24 hrs by trypan blue exclusion assay in presence of ZnSO4; format: functional, cell-based; in short: as §1
[13] = tested on: PC-12; experiment: Induction of apoptosis in rat PC12 cells assessed as ROS induction at 200 uM measured after 1 to 4 hrs by DHR oxidation-based fluorometric assay; format: functional, cell-based; in short: as §2
[14] = tested on: PC-12; experiment: Induction of apoptosis in rat PC12 cells assessed as procaspase-3 activation at 200 uM after 24 hrs by fluorometric assay; format: functional, cell-based; in short: as §3
[15] = tested on: PC-12; experiment: Induction of apoptosis in rat PC12 cells at 200 uM after 24 hrs by trypan blue exclusion assay; format: functional, cell-based; in short: as §4
[16] = Distribution co-efficient, log D of the compound at pH 7.4; format: physicochemical; conditions: buffer
[17] = tested on: PC-12; experiment: Induction of apoptosis in rat PC12 cells at 25 uM after 24 hrs by trypan blue exclusion assay in presence of ZnSO4; format: functional, cell-based; in short: as §1
[18] = tested on: PC-12; experiment: Induction of apoptosis in rat PC12 cells at 25 uM after 24 hrs by trypan blue exclusion assay in presence of caspase-3 inhibitor C3-I; format: functional, cell-based; in short: as §1
[19] = tested on: PC-12; experiment: Induction of apoptosis in rat PC12 cells assessed as ROS induction at 25 uM measured after 1 to 4 hrs by DHR oxidation-based fluorometric assay; format: functional, cell-based; in short: as §2
[20] = tested on: PC-12; experiment: Induction of apoptosis in rat PC12 cells assessed as procaspase-3 activation at 25 uM after 24 hrs by fluorometric assay; format: functional, cell-based; conditions: in the assay text read “after 4 hrs” for “after 24 hrs”; in short: as §3
[21] = tested on: PC-12; experiment: Induction of apoptosis in rat PC12 cells assessed as procaspase-3 activation at 1 uM after 24 hrs by fluorometric assay; format: functional
In short: (§5)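 Rat PC12 cells were seeded in 96-well plates at 28 × 10^4 for 24 h, then treated for 4 h, with DMSO-treated cells as control. Cells were lysed in modified RIPA buffer (50 mM Tris-HCl pH 7.4, 1% Igepal, 0.25% deoxycholate, 150 mM NaCl, 1 mM EGTA) containing 20 µM (DEVD)2-Rhodamine 110. Lysate was incubated 24 h at 37 °C and read at ex 485/em 535 nm as RFU/million cells.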

[22] = tested on: PC-12; experiment: Induction of apoptosis in rat PC12 cells assessed as procaspase-3 activation at 0.5 uM after 24 hrs by fluorometric assay; format: functional; in short: as §5

logP [8]: 3.43
Structure (SMILES): C=CCc1cccc(/C=N/NC(=O)CN2CCN(Cc3ccccc3)CC2)c1O [PAC-1]
Activity [1]: inactive | Activity [2]: inactive | Activity [3]: inactive | Activity [4]: inactive | Activity [5]: Active | Activity [6]: Active | Activity [7]: Dose-dependent effect | EC50 [7]: 122000 nM | Kd [9]: 42000 pM

logD [16]: 1.27
Structure (SMILES): Cc1ncc(CO)c(/C=N/NC(=O)CN2CCN(Cc3ccccc3)CC2)c1O
Activity [10]: inactive | Activity [11]: inactive | Activity [12]: inactive | Activity [4]: inactive | Activity [13]: Active | Activity [14]: Active | Activity [7]: Dose-dependent effect | EC50 [15]: ND(Insoluble) | Kd [9]: 0.2 pM

Continued, compound first:

Structure (SMILES): c1ccc(CN(CCN(Cc2ccccn2)Cc2ccccn2)Cc2ccccn2)nc1
Activity [17]: inactive | Activity [18]: inactive | Activity [4]: inactive | Activity [19]: Active | Activity [20]: Active | Activity [7]: Dose-dependent effect | EC50 [7]: 38000 nM | Kd [9]: 0.00026 pM

Structure (SMILES): O=C(CN1CCN(Cc2ccccc2)CC1)NNC(=O)CN(Cc1ccccn1)Cc1ccccn1
Activity [10]: inactive | Activity [11]: inactive | Activity [12]: Active | Activity [4]: inactive | Activity [13]: inactive | Activity [14]: Active | Activity [7]: Dose-dependent effect | EC50 [15]: ND(Insoluble) | logD [16]: 1.4 | Kd [9]: 1000 pM

Structure (SMILES): CN[C@@H]1C[C@H]2O[C@@](C)([C@@H]1OC)n1c3ccccc3c3c4c(c5c6ccccc6n2c5c31)C(=O)NC4 [STAUROSPORINE]
RFU [21]: 30000 | RFU [22]: 6000
